One block for each molecule: values may come before it. Calls of active or inactive are those of the source. No cut-off for these calls is given here.
Assays:
[1] = tested on: A549; test: Cytotoxicity against human A549 cells after 48 hrs by MTT assay; assay type: functional, cell-based; settings: A549, 48 h
Outline: (§1)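 The human cancer lines and mouse 4T1 breast cells were treated with compound for 48 h and assessed by MTT assay. IC50 is the concentration giving 50% inhibition. 5-Fluorouracil served as the MTT standard.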

[2] = tested on: PC-3; test: Cytotoxicity against human PC3 cells after 48 hrs by MTT assay; assay type: functional, cell-based; settings: PC-3, 48 h; outline: as §1
[3] = tested on: DU-145; test: Cytotoxicity against human DU145 cells after 48 hrs by MTT assay; assay type: functional, cell-based; settings: DU-145, 48 h; outline: as §1
[4] = tested on: HGC-27; test: Cytotoxicity against human HGC27 cells after 48 hrs by MTT assay; assay type: functional, cell-based; settings: HGC-27, 48 h; outline: as §1
[5] = tested on: HeLa; test: Cytotoxicity against human HeLa cells after 48 hrs by MTT assay; assay type: functional, cell-based; outline: as §1
[6] = tested on: BT-549; test: Cytotoxicity against human BT549 cells after 48 hrs by MTT assay; assay type: functional, cell-based; settings: BT-549, 48 h; outline: as §1
[7] = tested on: MDA-MB-231; test: Cytotoxicity against human MDA-MB-231 cells after 48 hrs by MTT assay; assay type: functional, cell-based; settings: MDA-MB-231, 48 h; outline: as §1
[8] = tested on: MDA-MB-453; test: Cytotoxicity against human MDA-MB-453 cells after 48 hrs by MTT assay; assay type: functional, cell-based; settings: MDA-MB-453, 48 h; outline: as §1
[9] = tested on: 4T1; test: Cytotoxicity against mouse 4T1 cells after 48 hrs by MTT assay; assay type: functional, cell-based; settings: 4T1, 48 h; outline: as §1
[10] = tested on: DU-145; test: Induction of apoptosis in human DU145 cells assessed as increase in intracellular reactive oxygen species after 6 hrs by DCFDA dye based spectrofluorometeric method; assay type: functional, cell-based
Outline: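 Intracellular ROS in DU145 cells was measured by DCFDA fluorescence after 6 h of treatment at several doses. Comparators were N-acetyl cysteine pretreatment before compound and H2O2-treated cells. Values are mean ± SD of three independent experiments.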

[11] = tested on: DU-145; test: Cell cycle arrest in human DU145 cells assessed as increase in accumulation at G0/G1 phase after 24 hrs by propidium iodide staining based FACS analysis; assay type: functional
[12] = tested on: DU-145; test: Induction of apoptosis in human DU145 cells assessed as cell detachment at 2 to 8 uM after 48 hrs by phase contrast microscopic method; assay type: functional, cell-based
Outline: (§2)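 Phase-contrast microscopy of DU145 cells treated at 2, 4 and 8 µM. Images were captured and scored against untreated control for cell detachment and nuclear shrinkage.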

[13] = tested on: DU-145; test: Induction of apoptosis in human DU145 cells assessed as nuclear shrinkage at 2 to 8 uM after 48 hrs by phase contrast microscopic method; assay type: functional, cell-based; outline: as §2
[14] = tested on: DU-145; test: Induction of apoptosis in human DU145 cells assessed as membrane blebbing at 8 uM after 48 hrs by acridine orange/ethidium bromide staining-based fluorescence microscopic analysis; assay type: functional, cell-based
Outline: (§3)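 Treated DU145 cells were double-stained with acridine orange and ethidium bromide and imaged by fluorescence microscopy. Acridine orange stains intact nuclei green; ethidium bromide stains nuclei of membrane-compromised cells red. Cells were scored for blebbing, chromatin condensation, shrinkage and apoptotic bodies versus control.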

[15] = tested on: DU-145; test: Induction of apoptosis in human DU145 cells assessed as chromatin condensation at 8 uM after 48 hrs by acridine orange/ethidium bromide staining-based fluorescence microscopic analysis; assay type: functional, cell-based; outline: as §3
[16] = tested on: DU-145; test: Induction of apoptosis in human DU145 cells assessed as cell shrinkage at 8 uM after 48 hrs by acridine orange/ethidium bromide staining-based fluorescence microscopic analysis; assay type: functional; outline: as §3
[17] = tested on: DU-145; test: Induction of apoptosis in human DU145 cells assessed as apoptotic body formation at 8 uM after 48 hrs by acridine orange/ethidium bromide staining-based fluorescence microscopic analysis; assay type: functional, cell-based; outline: as §3
[18] = tested on: DU-145; test: Cell cycle arrest in human DU145 cells assessed as accumulation at G0/G1 phase at 1 uM after 24 hrs by propidium iodide staining based FACS analysis (reference value: 64.1%); assay type: functional
[19] = tested on: DU-145; test: Cell cycle arrest in human DU145 cells assessed as accumulation at S phase at 1 uM after 24 hrs by propidium iodide staining based FACS analysis (reference value: 7.93%); assay type: functional
[20] = tested on: DU-145; test: Cell cycle arrest in human DU145 cells assessed as accumulation at G2/M phase at 1 uM after 24 hrs by propidium iodide staining based FACS analysis (reference value: 16.38%); assay type: functional
[21] = tested on: DU-145; test: Cell cycle arrest in human DU145 cells assessed as accumulation at G0/G1 phase at 2 uM after 24 hrs by propidium iodide staining based FACS analysis (reference value: 64.1%); assay type: functional
[22] = tested on: DU-145; test: Cell cycle arrest in human DU145 cells assessed as accumulation at S phase at 2 uM after 24 hrs by propidium iodide staining based FACS analysis (reference value: 7.93%); assay type: functional
[23] = tested on: DU-145; test: Cell cycle arrest in human DU145 cells assessed as accumulation at G2/M phase at 2 uM after 24 hrs by propidium iodide staining based FACS analysis (reference value: 16.38%); assay type: functional
[24] = tested on: DU-145; test: Cell cycle arrest in human DU145 cells assessed as accumulation at G0/G1 phase at 4 uM after 24 hrs by propidium iodide staining based FACS analysis (reference value: 64.1%); assay type: functional
[25] = tested on: DU-145; test: Cell cycle arrest in human DU145 cells assessed as accumulation at S phase at 4 uM after 24 hrs by propidium iodide staining based FACS analysis (reference value: 7.93%); assay type: functional
[26] = tested on: DU-145; test: Cell cycle arrest in human DU145 cells assessed as accumulation at G2/M phase at 4 uM after 24 hrs by propidium iodide staining based FACS analysis (reference value: 16.38%); assay type: functional
[27] = tested on: DU-145; test: Cell cycle arrest in human DU145 cells assessed as accumulation at G0/G1 phase at 8 uM after 24 hrs by propidium iodide staining based FACS analysis (reference value: 64.1%); assay type: functional
[28] = tested on: DU-145; test: Cell cycle arrest in human DU145 cells assessed as accumulation at S phase at 8 uM after 24 hrs by propidium iodide staining based FACS analysis (reference value: 7.93%); assay type: functional
[29] = tested on: DU-145; test: Cell cycle arrest in human DU145 cells assessed as accumulation at G2/M phase at 8 uM after 24 hrs by propidium iodide staining based FACS analysis (reference value: 16.38%); assay type: functional
[30] = tested on: DU-145; test: Induction of apoptosis in human DU145 cells assessed as loss of mitochondrial membrane potential after 24 hrs by JC1 staining-based fluorescence microscopic method; assay type: functional, cell-based
Outline: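 DU145 cells were treated at 2, 4 and 8 µM for 24 h and stained with JC-1. Orange aggregates mark polarised mitochondria and green monomers mark depolarised ones, imaged by fluorescence. JC-1 aggregate intensity was quantified by spectrofluorometry.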

[31] = species: Bos taurus; test: Binding affinity to calf thymus DNA assessed as increase in viscosity at 5 uM by Rolling-ball viscometric method
[32] = tested on: DU-145; test: Induction of apoptosis in human DU145 cells assessed as horse shoe shaped nuclei at 2 to 8 uM after 24 hrs by DAPI staining based fluorescence microscopic method
[33] = tested on: DU-145; test: Induction of apoptosis in human DU145 cells assessed as formation of condensed nuclei at 2 to 8 uM after 24 hrs by DAPI staining based fluorescence microscopic method

Structure (SMILES): COc1cc2cc(Cn3cc(COc4c(Br)cccc4Br)nn3)c3cc(OC)c(OC)cc3c2cc1OC
IC50 [1]: > 20 µM
IC50 [2]: 14.1 µM
IC50 [3]: > 20 µM
IC50 [4]: 3.6 µM
IC50 [5]: 5.15 µM
IC50 [6]: > 20 µM
IC50 [7]: > 20 µM
IC50 [8]: > 20 µM
IC50 [9]: 7.4 µM

Structure (SMILES): COc1cc2cc(Cn3cc(CO)nn3)c3cc(OC)c(OC)cc3c2cc1OC
IC50 [1]: > 20 µM
IC50 [2]: > 20 µM
IC50 [3]: > 20 µM
IC50 [4]: > 20 µM
IC50 [5]: 18.3 µM
IC50 [6]: 8.2 µM
IC50 [7]: 6.8 µM
IC50 [8]: 13.5 µM
IC50 [9]: > 20 µM

Structure (SMILES): COc1cc2cc(Cn3cc(CCO)nn3)c3cc(OC)c(OC)cc3c2cc1OC
IC50 [1]: > 20 µM
IC50 [2]: > 20 µM
IC50 [3]: > 20 µM
IC50 [4]: 14.2 µM
IC50 [5]: 17.2 µM
IC50 [6]: > 20 µM
IC50 [7]: > 20 µM
IC50 [8]: > 20 µM
IC50 [9]: > 20 µM

Structure (SMILES): COc1ccc2c3c(c4cc(OC)c(OC)cc4c2c1)C[C@H]1CCCN1C3 [(-)-ANTOFINE]
IC50 [7]: 0.012 µM

Structure (SMILES): COc1cc2cc(Cn3cc(COc4ccc(-c5ccccc5)cc4)nn3)c3cc(OC)c(OC)cc3c2cc1OC
IC50 [1]: > 20 µM
IC50 [2]: 12.5 µM
IC50 [3]: > 20 µM
IC50 [4]: > 20 µM
IC50 [5]: > 20 µM
IC50 [6]: > 20 µM
IC50 [7]: > 20 µM
IC50 [8]: > 20 µM
IC50 [9]: 10.8 µM

Activity [31]: Active
Structure (SMILES): COc1cc2cc(Cn3cc(CN4C(=O)c5cccc6cccc(c56)C4=O)nn3)c3cc(OC)c(OC)cc3c2cc1OC
Activity [10]: Dose-dependent effect
Activity [11]: Dose-dependent effect
IC50 [1]: > 20 µM
IC50 [2]: 8.5 µM
IC50 [3]: 1.5 µM
IC50 [4]: 5.1 µM
IC50 [5]: 2.9 µM
IC50 [6]: 3.7 µM
IC50 [7]: 4.2 µM
IC50 [8]: 5.1 µM
IC50 [9]: 4.2 µM
Activity [12]: Active
Activity [13]: Active
Activity [14]: Active
Activity [15]: Active
Activity [16]: Active
Activity [17]: Active
Activity [18]: 71.1%
Activity [19]: 4.4%
Activity [20]: 20.46%
Activity [21]: 73.32%
Activity [22]: 6.37%
Activity [23]: 16.71%
Activity [24]: 80.37%
Activity [25]: 5.37%
Activity [26]: 11.7%
Activity [27]: 88.62%
Activity [28]: 1.91%
Activity [29]: 7.64%
Activity [30]: Dose-dependent effect
Activity [32]: Active
Activity [33]: Active

Structure (SMILES): COc1cc2cc(Cn3cc(COc4ccc(OCc5ccccc5)cc4)nn3)c3cc(OC)c(OC)cc3c2cc1OC
IC50 [1]: > 20 µM
IC50 [2]: > 20 µM
IC50 [3]: > 20 µM
IC50 [4]: 9.6 µM
IC50 [5]: 21.1 µM
IC50 [6]: 14.3 µM
IC50 [7]: > 20 µM
IC50 [8]: > 20 µM
IC50 [9]: 9.3 µM

Structure (SMILES): COc1cc2cc(Cn3cc(COc4ccccc4OC)nn3)c3cc(OC)c(OC)cc3c2cc1OC
IC50 [1]: > 20 µM
IC50 [2]: > 20 µM
IC50 [3]: > 20 µM
IC50 [4]: 9.1 µM
IC50 [5]: 11.2 µM
IC50 [6]: > 20 µM
IC50 [7]: > 20 µM
IC50 [8]: > 20 µM
IC50 [9]: > 20 µM

From ChEMBL document CHEMBL4028832, “Design and synthesis of 1,2,3-triazolo-phenanthrene hybrids as cytotoxic agents” (Bioorg Med Chem Lett, 2017)
